Reference: ChEMBL document CHEMBL1687720 (Antimicrob Agents Chemother, 2009)

Legend:
Plasmodium falciparum [1] = experiment: Upregulation of selenoprotein-1 mRNA level in Plasmodium falciparum 3D7 trophozoites at 126 nM after 12 hrs by RT-qPCR analysis relative to untreated control; assay type: functional
How it was run: (§1)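 Synchronized 3D7 trophozoites in RPMI/Albumax culture at 37°C under 3% O2, 3% CO2 were exposed 12, 15 or 18 h, then harvested by 0.02% saponin lysis. RNA was reverse-transcribed and analyzed by real-time PCR in quadruplicate. Quantification used ΔΔCT with 18S rRNA reference (LDH also checked), expressed as % of untreated control.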

Plasmodium falciparum [2] = experiment: Upregulation of glutathione synthetase mRNA level in Plasmodium falciparum 3D7 trophozoites at 126 nM after 18 hrs by RT-qPCR analysis relative to untreated control; assay type: functional; how it was run: as §1
Plasmodium falciparum [3] = experiment: Downregulation of DNA-directed RNA polymerase 2 mRNA level in Plasmodium falciparum 3D7 trophozoites at 126 nM by RT-qPCR analysis relative to untreated control; assay type: functional
How it was run: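 P. falciparum 3D7 trophozoites are exposed to 126 nM compound for 12, 15 or 18 h, then harvested by saponin lysis at 37°C. RNA is extracted and reverse-transcribed, and transcripts are quantified by real-time PCR in quadruplicate. Analysis uses ΔΔCT with 18S rRNA as reference (LDH also checked), expressed as % of untreated control.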

Plasmodium berghei = experiment: Antimalarial activity against Plasmodium berghei infected in mouse assessed as reduction in parasite load at 10 mg/kg for 4 days treated postinfection measured on day 9; assay type: functional; parameters: scale not given: the % may be the effect or the level left
How it was run: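 Murine P. berghei model; compound given subcutaneously at 10 mg/kg for 4 days postinfection; parasitemia compared with untreated controls (n = 13 per group) on days 4, 7 and 9; significance by Fisher's exact test.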

[4] = Cytotoxicity against human A549 cells assessed as reduction in viable cells at 60 uM by Trypan blue assay; assay type: cell-based; settings: read-out: INH
How it was run: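 A549 cells are grown in DMEM with 10% FCS at 37°C and 5% CO2, and treated for 24 h. They are washed in cold PBS and trypsinized. Viable and nonviable cells are counted by trypan blue exclusion on a hemocytometer.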

A549 [5] = experiment: Effect on thioredoxin reductase expression in human A549 cells assessed as transcript level at 5 nM after 24 hrs by RT-qPCR analysis relative to untreated control; assay type: functional; settings: in the assay text read “5 µM” for “5 nM”
How it was run: (§2)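 A549 cells are seeded at 2.5 × 10^5 per 25-cm2 well. At 40–45% confluence they are treated for 24 h with 166 or 662 μM, 158 or 315 μM, or 5 or 24 μM compound; controls receive <5% DMSO. Total RNA is DNase-treated and qRT-PCR is run in quadruplicate. Values are normalized to GAPDH and given as % of untreated control.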

A549 [6] = experiment: Inhibition of glutathione peroxidase in human A549 cells assessed as enzyme activity at 5 µM after 24 hrs relative to untreated control; parameters: scale not given: the % may be the effect or the level left
Plasmodium falciparum [7] = experiment: Antiplasmodial activity against chloroquine-resistant Plasmodium falciparum K1 in presence of artemisinin; assay type: functional
Plasmodium falciparum [8] = experiment: Antiplasmodial activity against chloroquine-resistant Plasmodium falciparum K1 in presence of artesunate; assay type: functional
Plasmodium falciparum [9] = experiment: Antiplasmodial activity against chloroquine-resistant Plasmodium falciparum K1 in presence of premaquine; assay type: functional
A549 [10] = experiment: Effect on glutathione peroxidase expression in human A549 cells assessed as transcript level at 662 nM after 24 hrs by RT-qPCR analysis relative to untreated control; assay type: functional; settings: in the assay text read “662 µM” for “662 nM”; how it was run: as §2
A549 [11] = experiment: Inhibition of glutathione peroxidase in human A549 cells assessed as enzyme activity at 166 µM after 24 hrs relative to untreated control; parameters: scale not given: the % may be the effect or the level left
A549 [12] = experiment: Inhibition of glutathione peroxidase in human A549 cells assessed as enzyme activity at 662 µM after 24 hrs relative to untreated control; parameters: scale not given: the % may be the effect or the level left
A549 [13] = experiment: Inhibition of glutathione S-transferase in human A549 cells assessed as enzyme activity at 662 µM after 24 hrs relative to untreated control; parameters: scale not given: the % may be the effect or the level left
Thioredoxin reductase = Thioredoxin reductase (Homo sapiens, UniProt Q16881+Q9NNW7+Q86VQ6); experiment: Inhibition of thioredoxin reductase in human A549 cells assessed as enzyme activity at 662 µM after 24 hrs by DTNB assay relative to untreated control; parameters: scale not given: the % may be the effect or the level left
A549 [14] = experiment: Effect on thioredoxin reductase expression in human A549 cells assessed as transcript level at 158 nM after 24 hrs by RT-qPCR analysis relative to untreated control; assay type: functional; settings: in the assay text read “158 µM” for “158 nM”; how it was run: as §2
A549 [15] = experiment: Effect on glutathione S-transferase expression in human A549 cells assessed as transcript level at 315 nM after 24 hrs by RT-qPCR analysis relative to untreated control; assay type: functional; settings: in the assay text read “315 µM” for “315 nM”; how it was run: as §2
A549 [16] = experiment: Effect on glutathione reductase expression in human A549 cells assessed as transcript level at 158 nM after 24 hrs by RT-qPCR analysis relative to untreated control; assay type: functional; settings: in the assay text read “158 µM” for “158 nM”; how it was run: as §2
A549 [17] = experiment: Effect on glutathione peroxidase expression in human A549 cells assessed as transcript level at 158 nM after 24 hrs by RT-qPCR analysis relative to untreated control; assay type: functional; settings: in the assay text read “158 µM” for “158 nM”; how it was run: as §2
[18] = molecular target: T1, Glutathione reductase, mitochondrial (Homo sapiens) (UniProt P00390); experiment: Inhibition of glutathione reductase in human A549 cells assessed as enzyme activity at 158 µM after 24 hrs relative to untreated control; parameters: scale not given: the % may be the effect or the level left
T1 sequence (whole entry): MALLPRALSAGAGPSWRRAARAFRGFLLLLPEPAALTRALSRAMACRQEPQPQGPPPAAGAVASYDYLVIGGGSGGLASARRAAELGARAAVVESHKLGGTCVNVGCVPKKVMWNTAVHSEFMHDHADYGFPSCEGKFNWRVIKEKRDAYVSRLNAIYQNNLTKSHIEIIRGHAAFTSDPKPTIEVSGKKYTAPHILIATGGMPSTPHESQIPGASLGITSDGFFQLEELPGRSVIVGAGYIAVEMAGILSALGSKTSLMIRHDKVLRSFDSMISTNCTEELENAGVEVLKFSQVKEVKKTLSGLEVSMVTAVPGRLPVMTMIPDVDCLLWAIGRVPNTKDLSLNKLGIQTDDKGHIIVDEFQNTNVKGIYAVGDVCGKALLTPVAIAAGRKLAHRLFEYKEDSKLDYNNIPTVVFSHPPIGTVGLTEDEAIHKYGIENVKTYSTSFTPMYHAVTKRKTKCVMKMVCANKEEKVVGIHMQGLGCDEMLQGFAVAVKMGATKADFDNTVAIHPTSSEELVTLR

A549 [19] = experiment: Inhibition of glutathione S-transferase in human A549 cells assessed as enzyme activity at 315 µM after 24 hrs relative to untreated control; parameters: scale not given: the % may be the effect or the level left

O=c1oc2c(O)c(O)c(O)c3c(=O)oc4c(O)c(O)c(O)c1c4c23 [CORULEOELLAGIC ACID]
Activity (Plasmodium falciparum [1]): 160%
Activity (Plasmodium falciparum [2]): 128%
Activity (Plasmodium falciparum [3]): 42%
Activity (Plasmodium berghei): 50%
cytotoxicity at 60 µM [4]: 50%
Activity (A549 [5]): 76%
Activity (A549 [6]): 85%

O=c1oc2c(O)c(O)cc3c(=O)oc4c(O)c(O)cc1c4c23 [ELLAGIC ACID]
FIC50 (Plasmodium falciparum [7]): 1
FIC50 (Plasmodium falciparum [8]): 1
FIC50 (Plasmodium falciparum [9]): 1
Activity (A549 [10]): 150%
Activity (A549 [11]): 86%
Activity (A549 [12]): 125%
Activity (A549 [13]): 101%
Activity (Thioredoxin reductase): 77%

O=c1oc2c(O)c(O)c(O)c3c(=O)oc4c(O)c(O)cc1c4c23 [FLAVELLAGIC ACID]
Activity (A549 [14]): 97%
Activity (A549 [15]): 164%
Activity (A549 [16]): 105%
Activity (A549 [17]): 107%
Activity [18]: 87%
Activity (A549 [19]): 121%
